In ChEMBL document CHEMBL1132547, “Molecular recognition of modified adenine nucleotides by the P2Y(1)-receptor. 1. A synthetic, biochemical, and NMR approach” (J Med Chem, 1999):
pEC50: −log10 of the molar value.

Columns and labels:
[1] = target: P2Y purinoceptor 1 (Meleagris gallopavo, UniProt P49652); experiment: Compounds was tested for its ability to stimulate phospholipase C activity at the P2Y purinoceptor 1 in turkey erythrocyte membranes.; assay type: cell membranes
How it was run: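 Turkey erythrocytes labeled 18–24 h at 37 °C with 2-[3H]myo-inositol in inositol-free DMEM; membranes from hypotonic lysis; PLC assay at pH 7.0 with […] and varying nucleotide concentrations, 5 min at 30 °C; total [3H]inositol phosphates by ion-exchange chromatography; EC50 from four-parameter logistic fit, ≥3 experiments on different membrane preparations, duplicate assays.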

[2] = species on record: Rattus norvegicus; experiment: Amplitude of the [Ca++]i Transient evoked by 10 uM ATP, AMP and the compound in NG108-15 Neuroblastoma x Glioma Hybrid cells; assay type: functional
How it was run: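 NG108-15 cells (passage 24–40) grown on glass coverslips 3–7 days (20–80% confluency), loaded 30 min at 37 °C with 2 μM fura-2/AM in HEPES-buffered saline pH 7.4, superfused at 37 °C; 30-s agonist application at 10 μM; single-cell imaging, alternate 340/380 nm excitation, emission >510 nm; amplitude as Δ F340/F380 ratio, mean ± SEM over n single cells.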

[3] = species on record: Rattus norvegicus; experiment: Amplitude of the [Ca++]i Transient evoked by 10 uM ATP, AMP and the compound in rat Astrocytes, expressed as (F340 nm/F380 nm); assay type: functional
How it was run: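 Primary astrocyte-enriched cultures from newborn Wistar rat whole brain, used on days 6–11 in culture; fura-2/AM (2 μM, 30 min, 37 °C, HEPES-buffered saline pH 7.4) loading; superfusion at 37 °C, 30-s stimulation at 10 μM; single-cell 340/380 nm ratio imaging; maximal Δ F340/F380, mean ± SEM, n = single cells.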

Chain of P2Y purinoceptor 1 (P49652 whole entry): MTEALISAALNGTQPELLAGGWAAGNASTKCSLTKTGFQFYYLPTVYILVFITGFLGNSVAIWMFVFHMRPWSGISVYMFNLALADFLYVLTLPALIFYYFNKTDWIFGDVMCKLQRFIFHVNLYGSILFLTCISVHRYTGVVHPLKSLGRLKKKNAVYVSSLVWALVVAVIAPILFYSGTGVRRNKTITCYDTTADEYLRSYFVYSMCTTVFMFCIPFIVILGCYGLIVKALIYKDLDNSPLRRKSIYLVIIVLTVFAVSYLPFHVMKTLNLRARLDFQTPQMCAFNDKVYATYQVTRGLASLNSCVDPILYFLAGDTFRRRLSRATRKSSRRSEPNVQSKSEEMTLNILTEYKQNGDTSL

pEC50 [1] | Structure (SMILES) | Activity [2] | Activity [3]
7.74 | CCCCSc1nc(N)c2ncn([C@@H]3O[C@H](COP(=O)([O-])OP(=O)([O-])OP(=O)([O-])[O-])[C@@H](O)[C@H]3O)c2n1.[Na+].[Na+].[Na+].[Na+] | 0.23 | 0.9
5.00 | CCCCSc1nc2c(N)ncnc2n1[C@@H]1O[C@H](COP(=O)(O)OP(=O)(O)OP(=O)(O)O)[C@@H](O)[C@H]1O | – | –
5.24 | CCCCOc1nc2c(N)ncnc2n1[C@@H]1O[C@H](COP(=O)(O)OP(=O)(O)OP(=O)(O)O)[C@@H](O)[C@H]1O | – | –
– | CCCCSc1nc(N)c2ncn(C3O[C@H](COP(=O)([O-])[O-])[C@@H](O)[C@H]3O)c2n1.[Na+].[Na+] (stereo partly drawn) | – | 0.28
7.41 | CCCCNc1nc(N)c2ncn([C@@H]3O[C@H](COP(=O)([O-])OP(=O)([O-])OP(=O)([O-])[O-])[C@@H](O)[C@H]3O)c2n1.[Na+].[Na+].[Na+].[Na+] | 0.05 | 0.89
4.29 | CCCCNc1nc2c(N)ncnc2n1[C@@H]1O[C@H](COP(=O)(O)OP(=O)(O)OP(=O)(O)O)[C@@H](O)[C@H]1O | – | –
7.06 | CCCCOc1nc(N)c2ncn([C@@H]3O[C@H](COP(=O)([O-])OP(=O)([O-])OP(=O)([O-])[O-])[C@@H](O)[C@H]3O)c2n1.[Na+].[Na+].[Na+].[Na+] | 0.06 | 0.63
